Molecules are shown by their SMILES.

The nature of this series: Toxicity liver stage against HepG2, at 10uM. It counts as cell-based. Also on record: test concentration 10 uM, cell line HepG2-A16-CD81EGFP. To be noted: human, HepG2-A16-CD81EGFP cells; read-out: INHIBITION
Put shortly:
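Uninfected HepG2-A16-CD81EGFP cells, 3 × 10^3 per well, 1536-well, plated on prespotted compound at 10 μM final, parasite-free screening media added to match infected plates; puromycin 10 μM positive, DMSO 0.5% negative; run in parallel with 48 h PbLuc assay at 37 °C, 5% CO2; viability by CellTiter-Glo luminescence, normalized to controls.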
As for `COCC(=O)N[C@H](C)c1c(-c2ccc(OC)cc2)noc1C(=O)O`, the cytotoxicity at 10 µM stood at 0.588%.
In the case of `CCOC(=O)[C@@H]1[C@@H](O)C(=O)N(C)C12CCN(C(=O)OC)CC2`, the cytotoxicity at 10 µM amounted to 1.97%.
For `CCn1cc(-c2nn3c(C(F)(F)F)nnc3s2)cn1` the value was -12.3%; for `Cn1c(-c2cccs2)nn(CCNS(=O)(=O)c2ccccc2Cl)c1=O`, -9.48%.
Then `Cc1cccc(OC2CCN(C(=O)Cn3ccc4ccccc43)CC2)n1`, with 1.53%; and `Cc1nsc(C(=O)NCCc2cccs2)n1`, with -2.67%; and `O=S(=O)(Nc1cnn(C2CCOCC2)c1)c1ccc(Br)cc1`, with 5.05%.
Then `c1cncc(CN2CCC3(CCCN(c4nncs4)C3)C2)c1` (stereo not drawn), with -144%; and `CC(C)CN1CCC2(CC(C(=O)NCc3cccnc3)=NO2)C1` (stereo not drawn), with -5.99%; and `COc1ccc(C)cc1S(=O)(=O)NCCC(O)c1ccccc1` (stereo not drawn), with 0.197%.
Turning to `COc1cc(-c2n[nH]c(CCN)n2)cc(OC)c1OC`, the cytotoxicity at 10 µM was -0.297%.
On to `Cc1nc(N2CCCC2)ncc1-c1cc(O)nc(N2CCCC2)n1`, for which the cytotoxicity at 10 µM was 6.79%.
Then `CCOc1ccc(N2CCCN=C2NC(=O)c2ccccc2C)cc1`, with -6.69%; and `O=C(Cc1ccccc1F)N1CCC[C@@H]1Cn1c(=O)oc2ccccc21`, with 2.69%; and `Cc1cc(Cc2ccccc2C)cc(C2CCCNC2)n1` (stereo not drawn), with -3.59%.
For `CC(C)CC(NC(=O)c1cccs1)c1nc2cccnc2n1C` (stereo not drawn) the value was 7.27%.
Then `Cc1nn(C)cc1NC(=O)CC1CCN(C(=O)Cc2ccccc2)CC1`, with 1.96%; and `O=C1CCC[C@]2(CN(S(=O)(=O)C3CCCCC3)C[C@H]2c2cccnc2)N1`, with -12.4%; and `Cc1cc(C)nc(N2CCOC(C)(C(=O)N(C)C)C2)n1` (stereo not drawn), with -3.04%.
Consider `Cc1csc(C(Cc2ccsc2)NC(=O)C2CCN(S(C)(=O)=O)CC2)n1` (stereo not drawn), for which the cytotoxicity at 10 µM is -18%.
Then `CN(C)CCOc1cc(NC(=O)COCC(F)(F)F)ccn1`, with -2.29%; and `CCc1nnsc1C(=O)NCCCC(CC)(CC)C1OCCO1`, with 5.95%; and `COc1c(Cl)cc(Cl)cc1CN1CCC(C(N)=O)C1` (stereo not drawn), with 11.9%.
For `CCN(CC1CCOC1)S(=O)(=O)Cc1ccccc1Cl` (stereo not drawn) the value was -0.768%.
Then `COc1cccc(CC(=O)NCCc2nnc3n2CCCCC3)c1`, with -18.4%; and `COc1ccc(Cl)cc1NCC(=O)N(Cc1ccccn1)C1CC1`, with 8.13%.
Take `Cc1noc(C(C)N2CCN(CCc3ccncc3)CC2)n1` (stereo not drawn): the cytotoxicity at 10 µM is 2.67%.
For `Cc1noc(C)c1C(C)NC(=O)N1CCCN(C(=O)c2ccsc2)CC1` (stereo not drawn), the cytotoxicity at 10 µM was -0.77%.
Then `CC(NC(=O)Nc1cccnc1N1CCOCC1)c1ccccn1` (stereo not drawn), with 0.456%; and `CC(C)CC(=O)N1CCC2(CC1)OCCO2`, with 4.37%.
For `O=C(Cc1cccnc1)NCCSc1ccccc1F` the value was -6.45%; for `CCOC(=O)C1CCN(Cc2c(O)ccc3oc4c(c23)CCCC4)CC1`, -1.2%; for `NC(=O)CCCNC(=O)Cc1cccc(I)c1`, -3.71%.
For `C1CC(c2noc(C3CC3)n2)CN(CCOCC2CC2)C1` (stereo not drawn) the value was -8.91%; for `Cc1nc(C(=O)NCc2ccc(N3CCNC(=O)C3)c(F)c2)cs1`, -0.0162%.
Turning to `CNC(=O)CS(=O)(=O)Cc1coc(-c2cccc(F)c2)n1`, the cytotoxicity at 10 µM stood at 1.28%.
Then `OCC1(NCc2cnc(-c3ccsc3)s2)CCOCC1`, with -3.1%.
Then `O=C(c1cccc(F)c1Cl)N(CCO)CC1CC1`, with 0.684%.
For `CN(Cc1nnc(C2CC2)n1C)C1CCN(CCc2ccncc2)C1` (stereo not drawn) the value was -4.56%; for `Cc1ccc(OCCC(=O)N(C)CCC#N)cc1C`, 6.5%.
With `COCc1csc(NC(=O)NCc2ccc(C)s2)n1`, the cytotoxicity at 10 µM is 2.44%.
Then `O=C(c1cc[nH]c(=O)c1)N1CCn2c(nnc2-c2ccccc2)C1`, with -4.71%.
For `O=C(Nc1ccccc1-c1cccs1)N1CCOCC1` the value was -5.01%.
For `Cn1cc(CNC(=O)C2CCCN(Cc3cccc(F)c3)C2)cn1` (stereo not drawn) the value was 3.44%; for `CC(C)(CCS(C)(=O)=O)CNC(=O)NC1CCCCC1(C)C` (stereo not drawn), 11.3%; for `COCCOc1ccc(CNc2nc3ccccc3o2)cn1`, 7.45%.
For the molecule `CCOc1ccc(S(=O)(=O)C(C)C(=O)Nc2cc(C)no2)cc1` (stereo not drawn), the cytotoxicity at 10 µM amounted to 5.07%.
For `O=C(NCC(CO)Cc1ccc(Cl)cc1)c1ccncc1F` (stereo not drawn) the value was -4.84%; for `O=S(=O)(Cc1ccc(F)c(Cl)c1)NCCOc1cccnc1`, -49.9%.
For `CC(C)CNC(=O)CCN1C(=O)CCc2cc(F)ccc21` the value was 8.17%; for `CCSCCC(=O)Nc1ncn(Cc2cccnc2)n1`, 25.1%; for `COc1cccc(S(=O)(=O)CCN2CCCCC2)c1`, 2.37%.
For `CCCc1noc(CCC(=O)NC(C)c2nnc3n2CCCCC3)n1` (stereo not drawn) the value was 4.05%; for `Cc1ccc(CC(=O)NC(C)C(=O)N2CCS(=O)(=O)CC2)cc1` (stereo not drawn), 1.73%.
For `Cc1ccn(-c2ccccc2NCc2cccnc2C)n1`, the cytotoxicity at 10 µM is 1.34%.
Then `Cc1csc(CNC(=O)NC2CCN(c3ncccn3)CC2)n1`, with -10.6%.
For `Cc1nc(CC(=O)N2CCCN(c3ccc(C#N)cc3)CC2)cs1` the value was 2.37%; for `COCC(=O)N(C)Cc1ccc(Cl)c(Cl)c1`, -5.13%; for `Cc1cnn(C2CCCN(C(=O)c3cc(C)sc3C)C2)c1` (stereo not drawn), -1.4%.
Then `O=C(C1CCC1)N1CCCC1c1nnc2n1CCCCC2` (stereo not drawn), with 1.26%; and `CS(=O)(=O)N1CCO[C@@H]2CN(C(=O)N3CCOCC3)CC[C@@H]2C1`, with -105%.
Consider `O=C1CCC(C(=O)N2CCOC(Cc3ccc(F)cc3)C2)=NN1` (stereo not drawn), for which the cytotoxicity at 10 µM is -6.26%.
For `CCn1ncnc1CN1CCC(CNC(=O)c2cccnc2O)C1` (stereo not drawn) the value was 7.06%; for `CC(C)(C)c1cc(=O)[nH]c(-c2ccccc2CN2CCC[C@@H](O)C2)n1`, -43.3%.
For `Cc1cccc(C(Nc2nccc(-c3ccc(C)nc3C)n2)C2CC2)n1` (stereo not drawn) the value was 0.74%; for `CN1C(=O)CC(C(=O)O)C12CCN(c1ccc3c(n1)CCCC3)CC2` (stereo not drawn), 2.78%.
For `COCCN(CC1CCCN(C2Cc3ccccc3C2)C1)C(=O)COC` (stereo not drawn), the cytotoxicity at 10 µM is -5.98%.
For `CCC1CN(Cc2nnc(C(C)C)o2)CCC(=O)N1Cc1ccccc1` (stereo not drawn) the value was 3.33%; for `CCCSc1nc(O)c(CC)c(=O)n1-c1ccccc1`, 2.77%.
Then `CCCN1CC2(CCN(c3cc(C4CC4)ncn3)CC2)CC1C(=O)O` (stereo not drawn), with -9.88%; and `COc1cccc(C2CCCN2C(=O)CC2=CSC3=NCCCN23)c1` (stereo not drawn), with -0.277%; and `Cc1ccc(O)c(-c2cc(NCCO)nc3[nH]ccc23)c1`, with 14.1%.
As for `COCc1ccc(C(=O)N2CCC(Oc3ccccc3)(C(=O)O)CC2)o1`, the cytotoxicity at 10 µM was 0.871%.
As for `COCc1cc(CN(C)C(=O)c2c[nH]nc2-c2cccc(F)c2)n[nH]1`, the cytotoxicity at 10 µM was determined as 0.445%.
Then `CCc1cnc(C)nc1NC(CC)c1ncnn1CC` (stereo not drawn), with -10.2%.
For `COc1cc(CN2CCCC23CCN(c2ccccn2)CC3)ccc1F` the value was -11.5%; for `COCCNS(=O)(=O)c1ccc2c(c1)CCN(C(=O)c1cncn1C)C2`, 9.65%.
For `N#Cc1ccc(C2CC(=O)Nc3c2cnn3C2CCCC2)cc1` (stereo not drawn), the cytotoxicity at 10 µM was 13.2%.
`COc1ccc(C(=O)N2CCCC2c2cnn(C)c2)cn1` (stereo not drawn): the cytotoxicity at 10 µM is -3.63%.
For `O=C(CS(=O)(=O)Cc1cc(Cl)c2c(c1)OCO2)N1CCCCCC1` the value was -2.8%; for `N#Cc1cccc(CN2CCCC2Cn2cccn2)c1` (stereo not drawn), -2.78%.
Then `Cc1ccc(C(O)CNC(=O)Nc2cc(C)nn2C)cc1` (stereo not drawn), with -13.3%.
Take `Cc1ccc(CN(C)C(=O)c2scnc2C)cc1`: the cytotoxicity at 10 µM was -6.8%.
For `O=C(N1CCOCC1)N1CCN(CC(O)c2ccc(F)cc2)CC1` (stereo not drawn) the value was -2.42%.
`Cc1cc(CN(C)C(=O)c2ccc(Cl)c(N3CCCC3=O)c2)no1`: the cytotoxicity at 10 µM is -14.5%.
For `CCOc1ccnc(N2CCN(C(=O)c3cn[nH]c3C)CC2)n1` the value was 3.54%; for `CC(NC(=O)NCCCO)c1ccc2c(c1)NC(=O)CO2` (stereo not drawn), -3.05%.
Then `Cc1ccc(-c2noc(CN3CCc4nn(C)c(=O)cc4C3)n2)cc1`, with -8.78%.
Then `CCN(Cc1ccco1)C(=O)Nc1cc(C(F)(F)F)c[nH]c1=O`, with -2.6%; and `CCC(CO)NCc1ccc(-c2ccc(Br)cc2)o1` (stereo not drawn), with -5%; and `O=C(NC1CCCC1)c1ccnc(C2CCNCC2)c1`, with -11.3%.
In the case of `Cc1ccc(CN(CCCN2CCOCC2)Cc2cnc(C)n2C)o1`, the cytotoxicity at 10 µM was -24%.
Then `CCc1ccc(CN2CC[C@H]3C[C@H](c4nnc(C)[nH]4)O[C@@H]3C2)o1`, with -8.51%; and `c1cnc(NCc2nnn3c2CN(Cc2ccco2)CCC3)nc1`, with 9.08%.
For `C1CC(CO[C@@H]2CC[C@H]3[C@H]2OCCN3CC2CC2)CCO1` the value was 11.4%; for `CCOC1CC2(CCN(Cc3nccn3C)CC2)C1`, -144%; for `CO[C@H]1CCN(Cc2ccccn2)[C@@H]2CN(Cc3ccco3)C[C@H]12`, -7.76%.
Then `Cc1ccc(N2CCO[C@H]3CN(Cc4cccnc4)C[C@H]32)nn1`, with -81.3%.
